Measurements as given in ChEMBL document CHEMBL2311525, “Design, synthesis, and pharmacological properties of new heteroarylpyridine/heteroarylpyrimidine derivatives as CB(2) cannabinoid receptor partial agonists” (J Med Chem, 2013).

Assays:
Cannabinoid receptor 2 [1] = biological target: T1, Cannabinoid receptor 2 (Homo sapiens, UniProt P34972); assay: Agonist activity at human CB2 receptor expressed in CHO cells assessed as forskolin-stimulated [3H]cyclic-AMP accumulation by scintillation counting analysis relative to WIN 55,212-2; format: functional, cell-based
Procedure, shortened: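 CHO cells stably expressing human CB2, 1 × 10^6 cells/assay, in buffered saline (10 mM MgCl2, 5 mM glucose, 5 mM HEPES, pH 7.4, 37 °C) with 0.5 mM Ro 20-1724. Preincubated 10 min at 37 °C, then tested with 1 μM forskolin. Stopped with cold 6% TCA and ether-extracted. cAMP read by [3H]cAMP competition binding to beef adrenal binding protein with charcoal separation.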

Cannabinoid receptor 2 [2] = biological target: T1, Cannabinoid receptor 2; assay: Agonist activity at human CB2 receptor expressed in CHO cells assessed as forskolin-stimulated [3H]cyclic-AMP accumulation by scintillation counting analysis; format: functional, cell-based
Homo sapiens = species: Homo sapiens; assay: Selectivity index, ratio of Ki for human recombinant CB1 receptor to Ki for human recombinant CB2 receptor
Cannabinoid receptor 2 [3] = biological target: T1, Cannabinoid receptor 2; assay: Displacement of [3H]CP-55,940 from human recombinant CB2 receptor expressed in CHO cell membranes after 60 mins by scintillation counting analysis
Cannabinoid receptor 2 [4] = biological target: T2, Cannabinoid receptor 2 (Rattus norvegicus, UniProt Q9QZN9); assay: Displacement of [3H]CP-55,940 from Sprague-Dawley rat spleen CB2 receptor by scintillation counting analysis
T2 sequence (Q9QZN9 whole entry): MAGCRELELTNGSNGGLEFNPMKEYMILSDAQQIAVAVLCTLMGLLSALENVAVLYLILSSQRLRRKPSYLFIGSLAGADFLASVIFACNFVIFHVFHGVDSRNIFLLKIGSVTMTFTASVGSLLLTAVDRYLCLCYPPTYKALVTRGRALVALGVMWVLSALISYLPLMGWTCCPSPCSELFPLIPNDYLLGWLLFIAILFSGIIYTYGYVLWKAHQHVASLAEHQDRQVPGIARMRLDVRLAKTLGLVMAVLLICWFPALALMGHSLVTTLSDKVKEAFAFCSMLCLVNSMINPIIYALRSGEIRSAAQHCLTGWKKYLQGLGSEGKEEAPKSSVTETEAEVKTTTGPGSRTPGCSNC
Procedure, shortened: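 Male Sprague-Dawley rat spleen membranes, prepared by spinning at 2000g and then 40000g, in 50 mM Tris-HCl with 1 mM EDTA, 3 mM MgCl2 and 0.5% fatty-acid-free BSA, pH 7.4. Filtered on GF/C.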

Cannabinoid receptor 1 [5] = biological target: T3, Cannabinoid receptor 1 (Homo sapiens, UniProt P21554); assay: Displacement of [3H]CP-55,940 from human recombinant CB1 receptor expressed in CHO cell membranes after 90 mins by scintillation counting analysis
Cannabinoid receptor 1 [6] = biological target: Cannabinoid receptor 1 (Rattus norvegicus, UniProt P20272); assay: Displacement of [3H]CP-55,940 from Sprague-Dawley rat brain CB1 receptor by scintillation counting analysis
Procedure, shortened: (§1)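 Male Sprague-Dawley rat brain membranes, prepared by spinning at 2000g and then 40000g, in 50 mM Tris-HCl with 1 mM EDTA, 3 mM MgCl2 and 0.5% fatty-acid-free BSA, pH 7.4. Incubated with 1.0 nM [3H]CP-55,940, 40 μg protein/100 μL and test compound at 1 nM–10 μM. Filtered on GF/C. Ki by Cheng–Prusoff, n = 4.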

Cannabinoid receptor 1 [7] = biological target: T3, Cannabinoid receptor 1; assay: Displacement of [3H]CP-55,940 from human recombinant CB1 receptor expressed in CHO cell membranes at 1 to 10000 nM after 90 mins by scintillation counting analysis
Procedure, shortened: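 Membranes from CHO cells expressing hCB1, spun at 100000g, in 50 mM Tris-HCl with 0.5% BSA, 5 mM MgCl2 and 2.5 mM EDTA, pH 7.4. Incubated with 0.5 nM [3H]CP-55,940 and compound at 1 nM–10 μM for 90 min at 30 °C. Filtered on GF/C and counted. Ki by Cheng–Prusoff, n = 4.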

[8] = biological target: Cannabinoid receptor 1 (Rattus norvegicus) (UniProt P20272); assay: Displacement of [3H]CP-55,940 from Sprague-Dawley rat brain CB1 receptor at 1 to 10000 nM by scintillation counting analysis; procedure, shortened: as §1
Sequence of Cannabinoid receptor 1 (Rattus norvegicus) (P20272 whole entry): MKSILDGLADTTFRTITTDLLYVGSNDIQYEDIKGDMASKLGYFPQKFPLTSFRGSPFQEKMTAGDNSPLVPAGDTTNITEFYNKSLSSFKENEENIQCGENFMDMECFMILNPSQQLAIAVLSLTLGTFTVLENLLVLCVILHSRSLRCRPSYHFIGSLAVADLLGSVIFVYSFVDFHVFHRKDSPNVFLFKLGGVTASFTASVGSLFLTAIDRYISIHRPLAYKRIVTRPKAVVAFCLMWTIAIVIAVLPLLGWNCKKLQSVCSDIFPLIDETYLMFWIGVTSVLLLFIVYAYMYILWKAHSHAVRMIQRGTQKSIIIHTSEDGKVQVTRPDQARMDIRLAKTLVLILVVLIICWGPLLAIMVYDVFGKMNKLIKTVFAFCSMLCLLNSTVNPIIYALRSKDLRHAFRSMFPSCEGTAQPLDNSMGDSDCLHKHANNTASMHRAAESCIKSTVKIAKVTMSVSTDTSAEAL

T1 sequence (P34972 whole entry): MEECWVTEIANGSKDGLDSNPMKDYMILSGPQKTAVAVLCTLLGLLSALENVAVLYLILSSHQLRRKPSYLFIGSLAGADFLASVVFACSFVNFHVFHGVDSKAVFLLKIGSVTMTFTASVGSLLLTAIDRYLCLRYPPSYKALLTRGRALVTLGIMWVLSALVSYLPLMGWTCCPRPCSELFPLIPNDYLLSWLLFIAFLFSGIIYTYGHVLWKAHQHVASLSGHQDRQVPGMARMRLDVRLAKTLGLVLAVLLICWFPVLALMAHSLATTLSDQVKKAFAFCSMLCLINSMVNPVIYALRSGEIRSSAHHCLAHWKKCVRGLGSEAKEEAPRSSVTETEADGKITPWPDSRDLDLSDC
T3 sequence (P21554 whole entry): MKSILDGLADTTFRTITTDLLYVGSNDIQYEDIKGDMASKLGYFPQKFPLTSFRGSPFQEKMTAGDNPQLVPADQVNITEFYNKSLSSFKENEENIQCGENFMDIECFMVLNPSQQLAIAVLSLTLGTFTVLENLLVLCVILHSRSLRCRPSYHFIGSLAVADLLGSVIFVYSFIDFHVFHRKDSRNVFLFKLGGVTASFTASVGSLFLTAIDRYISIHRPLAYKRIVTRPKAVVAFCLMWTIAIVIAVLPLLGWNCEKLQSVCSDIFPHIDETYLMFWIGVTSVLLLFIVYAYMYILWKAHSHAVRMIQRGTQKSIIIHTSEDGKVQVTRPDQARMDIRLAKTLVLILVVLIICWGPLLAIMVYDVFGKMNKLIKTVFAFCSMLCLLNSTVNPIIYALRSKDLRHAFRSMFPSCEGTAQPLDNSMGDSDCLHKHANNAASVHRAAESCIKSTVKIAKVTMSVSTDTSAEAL
Sequence of Cannabinoid receptor 1 (Rattus norvegicus, UniProt P20272) (P20272 whole entry): as the sequence (P20272 whole entry) above

Structure (SMILES)	Emax (Cannabinoid receptor 2 [1]) [%]	EC50 (Cannabinoid receptor 2 [2]) [nM]	Ratio Ki (Homo sapiens)	Ki (Cannabinoid receptor 2 [3]) [nM]	Ki (Cannabinoid receptor 2 [4]) [nM]	Ki (Cannabinoid receptor 1 [5]) [nM]	Ki (Cannabinoid receptor 1 [6]) [nM]	inhibition (Cannabinoid receptor 1 [7]) [%]	inhibition [8] [%]
CCCCCn1cc(C(=O)NC23CC4CC(CC(C4)C2)C3)c(=O)c2c(C)csc21	-167	31	12.5	1.12	1.25	13.7	16.5	–	–
CCCCCn1cc(C(=O)NC2CCCCC2)c(=O)c2c(C)noc21	98	14.3	17.7	8.74	38	155	187	–	–
CCCCCn1cc(C(=O)NC2CCCCCC2)c(=O)c2cnn(C)c21	56	404	44	103	130	4550	5200	–	–
CCCCCCn1cc(C(=O)NC2CCCCC2)c(=O)c2c(C)nn(C)c21	27	1200	12	325	480	3870	3220	–	–
CCCCCn1cc(C(=O)NC(C)CCC(C)C)c(=O)c2c(C)nn(C)c21 (stereo not given)	46	827	8.5	212	262	1800	2260	–	–
CCCCCn1cc(C(=O)NC2CCCCC2)c(=O)c2c(C)csc21	-64	107	7.2	12.3	14.8	86	98	–	–
CCCCCn1cc(C(=O)NC2CCCCC2)c(=O)c2c(C(C)(C)C)nn(C)c21	–	–	> 2.8	3530	4030	> 10000	> 10000	23	19
CCCCCn1cc(C(=O)NC23CC4CC(CC(C4)C2)C3)c(=O)c2c(C)nn(C)c21	68	49	84	9.51	11.4	800	832	–	–
CCCCCn1cc(C(=O)NC2CCCCC2)c(=O)c2c(CC)nn(C)c21	32	2350	2	469	516	957	1120	–	–
CCCCCn1cc(C(=O)NC23CC4CC(CC(C4)C2)C3)c(=O)n2ncnc12	60	87	35.6	20	21	712	850	–	–
CCCCCn1cc(C(=O)NC2CCCCCC2)c(=O)c2c(C)noc21	99	35	7.8	18.5	50	145	184	–	–
CCCCCn1cc(C(=O)NC2CCCCCC2)c(=O)c2c(C)nn(C)c21	65	51	23	11.2	35	252	1620	–	–
CCCCCn1cc(C(=O)NC23CC4CC(CC(C4)C2)C3)c(=O)c2c(CC)nn(C)c21	51	162	12	37	97	440	2670	–	–
CCCCCn1cc(C(=O)NC23CC4CC(CC(C4)C2)C3)c(=O)n2nc(-c3ccccc3)nc12	–	–	146	3.58	4.83	523	560	–	–
CCCCCn1cc(C(=O)NC2CCCCC2)c(=O)c2cnn(C)c21	48	872	22	237	250	5150	5650	–	–
CCCCCn1cc(C(=O)NCc2ccccc2)c(=O)c2c(C)nn(C)c21	–	–	> 2.7	3650	4520	> 10000	> 10000	38	42
